From PubChem BioAssay
MT stabilize HCS: stabilizes microtubules in HeLa cells; % tubulin-high responders, % at 10 µM; HeLa tubulin immunostaining HCS, 24 h; share of cells brighter than vehicle mean+2SD; hit rate 0.83% among 200,000; AID 2205;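 active = plate Z-score above 3 for both tubulin-high and condensed-nucleus cell shares, with cell loss under 80%, at 10 µM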;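 note: anti alpha tubulin signal scored within the nucleus-defined area of each cell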
IEC-6 tox: kills IEC-6 intestinal cells in KLF5 counter-screen | AID 1825 | hit rate 0.78% among 290,000 | IEC-6 cytotoxicity, luminescence viability | inhibition, % at 5 µM; in the data active = inhibition above about 22%;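 note: 0% = plate median of test compound wells and 100% = cytotoxic reference compound wells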
bCat nuc transl: modulators of beta-catenin nuclear translocation; HeLa beta-catenin nuclear translocation, immunofluorescence imaging; nuclear translocation activity, % at 5 µM; hit rate 0.3% among 190,000;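 active = nuclear translocation activity above 50% at 5 µM, with a well cell count of 50 or more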;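 note: per-cell ratio of nuclear to cytoplasmic median beta-catenin stain intensity; plate controls were DMSO negative control for no effect and GSK-3 inhibitor IX positive control for full effect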
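Signal – beta-catenin immunofluorescence imaging with DAPI · Test system – human HeLa cell line · Dosing – 5 µM primary single dose, 0.1% DMSO, 0.02–20 µM confirmation series · Measure – % activation, nuclear-to-cytoplasmic median beta-catenin signal ratio per cell · Incubation – 24 h compound exposure at 37°C, 5% CO2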
BaF3 tox: reduces parental Ba/F3 cell viability, JAK2V617F counter-screen. CellTiter-Glo ATP luminescence. hit rate 1.1% among 220,000. inhibition, % at 5.6 µM;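 active = inhibition above a per-campaign cutoff, the mean inhibition of all tested compounds plus 3 SD, cut at about 27% in these data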;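 note: 0% = DMSO wells and 100% = JAK Inhibitor I control wells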
KLF5 inhibitor: kruppel-like factor 5 inhibition; DLD-1 KLF5 promoter-luciferase reporter, luminescence; inhibition, % at 5 µM; hit rate 0.23% among 290,000; AID 1700;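 active = inhibition above a per-plate limit of that plate's mean compound inhibition plus 3 SD, cut at about 60% in these data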;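 note: 0% = DMSO wells and 100% = LY294002 at 200 µM; higher means less KLF5 promoter-driven luciferase light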
Ba/F3 V617F tox: reduce viability of Ba/F3 cells dependent on JAK2V617F. Ba/F3 EpoR-JAK2V617F viability, ATP luminescence. inhibition, % at 5.6 µM. hit rate 1.1% among 220,000. AID 1446;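 active = inhibition above the campaign mean plus 3 SD over all tested compounds, cut at about 24% in these data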;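 note: cytokine-independent growth of Ba/F3 cells driven by EpoR plus mutant JAK2; 0% = DMSO-treated cells and 100% = JAK inhibitor I control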
* = called active by the depositor. Only some compounds are listed: those with a hit (about 2.1% of all), similar ones and a draw of the others.

Results for COc1cccc(NC(=O)Cn2c(=O)n(C)c(=O)c3sc4c(c32)COC(C)(C)C4)c1 ?
IEC-6 tox: 3.1; KLF5 inhibitor: -11.7

What do the screens show for `CS(=O)(=O)N1CCC(C(=O)NCc2ccccc2)CC1`?
MT stabilize HCS: 1.3; IEC-6 tox: -6.7; bCat nuc transl: -2.3; BaF3 tox: 7.3; KLF5 inhibitor: -16.1; Ba/F3 V617F tox: -1.0

Results for COc1nc(N)nc(N)c1NS(=O)(=O)c1ccc(C)cc1 ?
IEC-6 tox: 1.6; KLF5 inhibitor: -13.9

What do the screens show for `O=C(C[n+]1cc(-c2ccc(F)cc2)n2c1CCC2)c1cccs1`?
IEC-6 tox: -5.4; bCat nuc transl: 0.6; BaF3 tox: 29.4*; KLF5 inhibitor: -54.4; Ba/F3 V617F tox: 10.8

Results for COCCN(CCOC)S(=O)(=O)c1ccc(C(=O)Nc2ccc([N+](=O)[O-])cc2OC)cc1 ?
MT stabilize HCS: 10.2; IEC-6 tox: 8.8; bCat nuc transl: 0.6; BaF3 tox: 3.7; KLF5 inhibitor: -2.2; Ba/F3 V617F tox: 2.0

Results for Cc1cc(C(=O)Nc2ncn[nH]2)ccc1[N+](=O)[O-] ?
MT stabilize HCS: 2.9; IEC-6 tox: -6.7; bCat nuc transl: -5.1; BaF3 tox: 4.3; KLF5 inhibitor: -47.7; Ba/F3 V617F tox: -0.3

How did Cc1cccc(NC(=S)/N=C(\N)Nc2nc(C)c3ccc(C)cc3n2)c1 do in these assays?
MT stabilize HCS: 2.9; IEC-6 tox: 4.6; bCat nuc transl: 15.4; BaF3 tox: 39.0*; KLF5 inhibitor: -110.5; Ba/F3 V617F tox: 34.5*

Results for COC(=O)c1ccc(N)c(N=CC2=C(O)CC(C)(C)CC2=O)c1 ?
MT stabilize HCS: 2.0; IEC-6 tox: 1.1; bCat nuc transl: -0.8; BaF3 tox: -0.6; KLF5 inhibitor: -19.5; Ba/F3 V617F tox: -1.1

How did Cc1cccc(CN2C(=O)N/C(=C/c3ccc(C)s3)C2=O)c1 do in these assays?
MT stabilize HCS: 53.4*; IEC-6 tox: 1.4; bCat nuc transl: 66.8*; BaF3 tox: 6.6; KLF5 inhibitor: -4.3; Ba/F3 V617F tox: -2.0

How did COc1ccc(S(=O)(=O)N2CCOC2CNC(=O)C(=O)NCCCN(C)C)cc1C (configuration not stated) do in these assays?
IEC-6 tox: -1.7; KLF5 inhibitor: -2.9

How did O=C(/C=C/c1ccccc1[N+](=O)[O-])NCc1ccncc1 do in these assays?
MT stabilize HCS: 3.2; IEC-6 tox: 1.7; bCat nuc transl: -0.6; BaF3 tox: 2.6; KLF5 inhibitor: -7.9; Ba/F3 V617F tox: -1.0

Results for O=C(Nc1nnc2n1CCS2)c1ccc(Br)o1 ?
IEC-6 tox: -12.7; KLF5 inhibitor: -27.6

Results for CC(C)=CCCC(C)CN1CCC(N2CCC(C(=O)N3CCCC3)CC2)CC1 (configuration not stated) ?
MT stabilize HCS: 1.9; IEC-6 tox: 4.7; bCat nuc transl: -2.5; BaF3 tox: 3.8; KLF5 inhibitor: 11.2; Ba/F3 V617F tox: 1.0

How did Cc1cc(C)c2[nH]c(=O)c(CN(CC3CCCO3)C(=S)Nc3ccccc3)cc2c1 (configuration not stated) do in these assays?
MT stabilize HCS: 4.0; IEC-6 tox: -3.5; bCat nuc transl: -1.8; BaF3 tox: 4.8; KLF5 inhibitor: -3.8; Ba/F3 V617F tox: 1.8

Results for Cc1ccc(NC(=O)CN2C(=O)S/C(=C\C(=O)Nc3ccc(Cl)cc3)C2=O)cc1 ?
MT stabilize HCS: 2.4; IEC-6 tox: 3.5; bCat nuc transl: -3.4; BaF3 tox: 72.6*; KLF5 inhibitor: 27.3; Ba/F3 V617F tox: 5.5

How did CCOC(=O)C1=C(N)n2c(s/c(=C/c3ccco3)c2=O)=C(C(=O)OC)C1c1ccco1 (configuration not stated) do in these assays?
MT stabilize HCS: 45.8*; IEC-6 tox: -4.9; bCat nuc transl: -4.4; BaF3 tox: 1.1; KLF5 inhibitor: -8.9; Ba/F3 V617F tox: -4.4

Results for O=c1[nH]c2ccccc2nc1-c1ccccc1 ?
IEC-6 tox: 11.4; bCat nuc transl: 0.2; BaF3 tox: 1.6; KLF5 inhibitor: -47.9; Ba/F3 V617F tox: 5.1

What do the screens show for `CN1/C(=C\P(=O)(N(C)C)N(C)C)C(C)(C)c2ccccc21`?
MT stabilize HCS: 2.5; IEC-6 tox: -5.4; bCat nuc transl: -3.3; BaF3 tox: 62.4*; KLF5 inhibitor: -31.9; Ba/F3 V617F tox: 61.1*

How did Clc1ccc(-c2c[n+]3c(n2-c2ccccc2)SCC3)cc1 do in these assays?
MT stabilize HCS: 5.5; IEC-6 tox: 4.6; bCat nuc transl: -0.6; BaF3 tox: 88.1*; KLF5 inhibitor: -10.1; Ba/F3 V617F tox: 66.8*

What do the screens show for `COc1ccc(CNC(=O)c2noc(C)c2[N+](=O)[O-])cc1`?
MT stabilize HCS: 2.9; IEC-6 tox: -3.3; bCat nuc transl: 0.7; BaF3 tox: 1.4; KLF5 inhibitor: -3.9; Ba/F3 V617F tox: -2.1

What do the screens show for `CSc1cccc(NC(=S)N2CCC(N(C)C3CCCCCC3)CC2)c1`?
MT stabilize HCS: 1.8; IEC-6 tox: 5.8; bCat nuc transl: 0.3; BaF3 tox: 11.0; KLF5 inhibitor: 3.1; Ba/F3 V617F tox: 5.0

How did Cc1oc(C(=O)Nc2ccc(O)cc2)cc1COc1ccccc1 do in these assays?
MT stabilize HCS: 4.3; IEC-6 tox: 5.0; bCat nuc transl: -0.2; BaF3 tox: 37.2*; KLF5 inhibitor: -10.1; Ba/F3 V617F tox: 9.0

How did Cc1onc(-c2ccccc2)c1C(=O)OCCOc1ccccc1F do in these assays?
IEC-6 tox: 1.2; KLF5 inhibitor: -20.6

What do the screens show for `Cc1nn(C)c(C)c1CNC(=O)c1nn2c(c1Cl)NC(c1cccs1)CC2C(F)(F)F` (configuration not stated)?
MT stabilize HCS: 2.4; IEC-6 tox: 3.5; bCat nuc transl: -0.3; BaF3 tox: 32.2*; KLF5 inhibitor: 14.0; Ba/F3 V617F tox: 15.3

Results for CC(C)(C)NC(=O)C(OC(=O)Cn1nnc(-c2ccc(F)cc2)n1)c1ccncc1 (configuration not stated) ?
MT stabilize HCS: 4.3; IEC-6 tox: -1.5; bCat nuc transl: -6.9; BaF3 tox: 92.6*; KLF5 inhibitor: -36.8; Ba/F3 V617F tox: 0.8

What do the screens show for `Nc1nc(Cl)cc(N2CCC(c3cc(-c4ccc(Cl)cc4)n[nH]3)CC2)n1`?
MT stabilize HCS: 1.6; IEC-6 tox: 20.1; BaF3 tox: 44.8*; KLF5 inhibitor: 13.7; Ba/F3 V617F tox: 47.5*

What do the screens show for `CCCC1=[N+](CC(=O)c2ccc(C)cc2)CCn2cccc21`?
MT stabilize HCS: 2.7; IEC-6 tox: 6.9; bCat nuc transl: 1.2; BaF3 tox: 7.4; KLF5 inhibitor: -13.6; Ba/F3 V617F tox: -2.8

What do the screens show for `CC(C)(C)C(=O)n1nc(-c2ccccc2)oc1=O`?
MT stabilize HCS: 2.9; IEC-6 tox: -10.3; bCat nuc transl: 2.0; BaF3 tox: -2.2; KLF5 inhibitor: -29.3; Ba/F3 V617F tox: -5.1

How did CCCC1=[N+](CC(=O)c2ccccc2)CCn2c(C)ccc21 do in these assays?
MT stabilize HCS: 2.1; IEC-6 tox: 5.6; BaF3 tox: 26.7*; KLF5 inhibitor: -8.6; Ba/F3 V617F tox: 31.6*

What do the screens show for `CCCCCCOc1ccc(/C(N)=N/O)cc1`?
MT stabilize HCS: 5.1; IEC-6 tox: 0.4; bCat nuc transl: -1.2; BaF3 tox: 36.8*; KLF5 inhibitor: -99.9; Ba/F3 V617F tox: 27.0*
